Data set [1] is described as follows: melting temperature; fluorescence melt of hairpins on a sequencing array, two-state fit, raised by 9.35 °C to match UV melts. Conditions: sodium 0.088 M. Put shortly:
(§1)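 Cy3 fluorescence of library hairpins on a sequenced MiSeq flow cell, with annealed Cy3 and quencher oligos, was imaged in 50 mM Na-HEPES pH 8.0, 25 mM NaCl in 2.5 °C steps up to 60 °C. Signals were normalised to pre-quench Cy3 and to control variants. Melting temperature and folding enthalpy came from bootstrapped two-state fits, inverse-variance combined over four replicates. Fitted temperatures were raised by 9.35 °C to match UV melts.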

Data set [2] in a line: folding enthalpy; higher = less favourable; fluorescence melt of hairpins on a sequencing array, two-state fit. Conditions: sodium 0.088 M. A digest of the protocol:
as §1

With GGCGCAGGAAACTGTGCC (((.(((....))).))), the Tm in data set [1] is 61.2 °C. For the same sequence, the folding enthalpy in data set [2] was -47.6 kcal/mol.
For GGCGCCGAAAGGCATGCC ((((((....)))..))) the same measures were 59.7 °C and -19.2 kcal/mol.
For GGCGCTACGAAAGTAGCC (((..(((....)))))), in data set [1], the Tm came to 49.4 °C. Also, the folding enthalpy in data set [2] is -9.44 kcal/mol.
Regarding GGCGCTGGAAACAGTGCC (((.(((....))).))), in data set [1], the Tm turned out to be 62.6 °C. For the same sequence, in data set [2], the folding enthalpy is -49.2 kcal/mol.
For GGCGCTTCGAAAGAAGCC (((..(((....)))))) the same measures were 47.8 °C and -9.84 kcal/mol.
Taken in the same sequence, the figures for GGCGGAGCGAAAGCTGCC (((..(((....)))))) were 52.3 °C and -17 kcal/mol.
As to GGCGGCGAAAGCCACGCC ((((((....)))..))), the Tm in data set [1] amounted to 63.6 °C. The folding enthalpy in data set [2] is -17.1 kcal/mol.
In the case of GGCGGCGAAAGCCCTGCC ((((((....)))..))), in data set [1], the Tm amounted to 53.6 °C. For the same sequence, in data set [2], the folding enthalpy was -20.1 kcal/mol.
For the sequence GGCGGCGAAAGCCGTGCC ((((((....)))..))), the Tm in data set [1] was 57.7 °C. Also, the folding enthalpy in data set [2] is -10.1 kcal/mol.
For the sequence GGCGGCGGAAACGCCACC ((.((((....)))).)), in data set [1], the Tm amounted to 63.7 °C. Also, the folding enthalpy in data set [2] is -27.5 kcal/mol.
Taken in the same sequence, the figures for GGCGGGACGAAAGTCGCC (((..(((....)))))) were 59.5 °C and -28.6 kcal/mol.
Regarding GGCGGGGGAAACTCCGCC (((((.(....).))))), the Tm in data set [1] was determined as 67.7 °C. For the same sequence, the folding enthalpy in data set [2] is -38 kcal/mol.
On to GGCGGTGGAAACACTGCC (((.(((....))).))), for which, in data set [1], the Tm turned out to be 61.6 °C. In addition, the folding enthalpy in data set [2] was -47.3 kcal/mol.
Regarding GGCGGTGGAAACGTCGCC ((((..(....)..)))), the Tm in data set [1] was found to be 53.9 °C. Besides, the folding enthalpy in data set [2] was -33.8 kcal/mol.
As to GGCGTAACGAAAGTTGCC (((..(((....)))))), in data set [1], the Tm stood at 48.9 °C. Besides, the folding enthalpy in data set [2] is -25.3 kcal/mol.
Take GGCGTACGAAAGTAGGCC (((.(((....))).))): the Tm in data set [1] was 64.1 °C. For the same sequence, the folding enthalpy in data set [2] was -36.6 kcal/mol.
Taken in the same sequence, the figures for GGCGTAGCGAAAGCTGCC (((..(((....)))))) were 55.3 °C and -21.9 kcal/mol.
For GGCGTAGGAAACTACACC ((.((((....)))).)) the same measures were 44.4 °C and -29.1 kcal/mol.
Turning to GGCGTAGGAAACTACGTC (.(((((....))))).), in data set [1], the Tm is 52.4 °C. The folding enthalpy in data set [2] is -34.7 kcal/mol.
Regarding GGCGTAGGAAACTGCGCC ((((.((....)).)))), the Tm in data set [1] was determined as 62.3 °C. In data set [2], the folding enthalpy is -48.8 kcal/mol.
Take GGCGTCCGAAAGGAAGCC (((.(((....))).))): the Tm in data set [1] is 67 °C. Besides, the folding enthalpy in data set [2] is -34.7 kcal/mol.
For GGCGTCCGAAAGGAGCC (((.(((....)))))), in data set [1], the Tm is 59.5 °C. For the same sequence, the folding enthalpy in data set [2] is -25.9 kcal/mol.
Taken in the same sequence, the figures for GGCGTCGAAAGACAGCC ((((((....))).))) were 63.7 °C and -34.3 kcal/mol.
Regarding GGCGTCGAAAGACCGGCC ((((((....)))..))), in data set [1], the Tm came to 51 °C. The folding enthalpy in data set [2] was -19.4 kcal/mol.
In the case of GGCGTCGAAAGACGCGCC ((((((....)))..))), the Tm in data set [1] worked out at 62.7 °C. Besides, the folding enthalpy in data set [2] is -6.87 kcal/mol.
For the sequence GGCGTCGAAAGACTAGCC ((((((....)))..))), in data set [1], the Tm was found to be 54.5 °C. Further, the folding enthalpy in data set [2] is -34 kcal/mol.
Consider GGCGTCTCGAAAGAGGCC (((..(((....)))))), for which the Tm in data set [1] is 53 °C. Besides, in data set [2], the folding enthalpy is -33.3 kcal/mol.
Regarding GGCGTGGGAAACCGTGCC (((..((....))..))), the Tm in data set [1] was found to be 49.1 °C. The folding enthalpy in data set [2] is -32.1 kcal/mol.
Regarding GGCGTTGGAAACAGTGCC (((..((....))..))), the Tm in data set [1] was found to be 42.6 °C. Moreover, the folding enthalpy in data set [2] was -28.2 kcal/mol.
For GGCGTTGGAAACGACGTC (.(((.(....).))).), in data set [1], the Tm was 58.1 °C. The folding enthalpy in data set [2] was -29.8 kcal/mol.
GGCGTTGGAAACGATGCC (((.(.(....).).))): in data set [1], the Tm came to 48 °C. Besides, the folding enthalpy in data set [2] was -24.9 kcal/mol.
Consider GGCTAAGGAAACTCAGCC ((((.((....)).)))), for which the Tm in data set [1] came out at 38.1 °C. Also, the folding enthalpy in data set [2] is -27.3 kcal/mol.
With GGCTACGAAAGTAAGCC ((((((....))).))), in data set [1], the Tm is 58.4 °C. For the same sequence, the folding enthalpy in data set [2] is -36.3 kcal/mol.
With GGCTACGAAAGTAATGCC ((((((....)))..))), the Tm in data set [1] was found to be 46.9 °C. The folding enthalpy in data set [2] was -22.6 kcal/mol.
Regarding GGCTACGAAAGTACTGCC ((((((....)))..))), in data set [1], the Tm stood at 39.6 °C. For the same sequence, the folding enthalpy in data set [2] was -22.7 kcal/mol.
As for GGCTACGAAAGTAGGCC ((((((....))).))), in data set [1], the Tm stood at 57.6 °C. In addition, the folding enthalpy in data set [2] is -17.3 kcal/mol.

The record behind these values is the array DNA melting data of Ke et al. (doi:10.1101/2024.01.08.574731).
